{"data": "Assay results of several laboratories", "note": "Compare with care: the assays were run in different laboratories. pEC50: −log10 of the molar value."}
{"Structure (SMILES)": "CC(=O)c1sc(N/N=C/c2c(-c3ccccc3)nc3ncccn23)nc1C", "organism": "Escherichia coli", "assay": "microbial growth, well diffusion", "test system": "ATCC25922", "conditions": "100 µg/mL", "measurement": "inhibition zone", "value": "14 mm"}
{"Structure (SMILES)": "CC1(C)S[C@@H]2[C@H](NC(=O)[C@H](N)c3ccccc3)C(=O)N2[C@H]1C(=O)O", "organism": "Micrococcus luteus", "assay": "microbial growth, broth dilution", "test system": "ATCC4698", "conditions": "43 h", "measurement": "MIC", "value": "0.5 µg/mL"}
{"Structure (SMILES)": "CCOC(=O)/C=C1/SC(N/N=C/c2c(-c3ccc(F)cc3)nc3ncccn23)=NC1=O", "organism": "Escherichia coli", "assay": "microbial growth, well diffusion", "test system": "ATCC25922", "conditions": "100 µg/mL", "measurement": "inhibition zone", "value": "10 mm"}
{"Structure (SMILES)": "CN[C@H](CC(C)C)C(=O)N[C@H]1C(=O)N[C@@H](CC(N)=O)C(=O)N[C@H]2C(=O)N[C@H]3C(=O)N[C@H](C(=O)N[C@H](C(=O)O)c4cc(O)cc(O)c4-c4cc3ccc4O)[C@H](O)c3ccc(c(Cl)c3)Oc3cc2cc(c3O[C@@H]2O[C@H](CO)[C@@H](O)[C@H](O)[C@H]2O[C@H]2C[C@](C)(N)[C@H](O)[C@H](C)O2)Oc2ccc(cc2Cl)[C@H]1O", "organism": "Micrococcus luteus", "assay": "microbial growth, broth dilution", "test system": "ATCC4698", "measurement": "MIC", "value": "0.34 µM"}
{"Structure (SMILES)": "CN[C@H](CC(C)C)C(=O)N[C@H]1C(=O)N[C@@H](CC(N)=O)C(=O)N[C@H]2C(=O)N[C@H]3C(=O)N[C@H](C(=O)N[C@H](C(=O)O)c4cc(O)cc(O)c4-c4cc3ccc4O)[C@H](O)c3ccc(c(Cl)c3)Oc3cc2cc(c3O[C@@H]2O[C@H](CO)[C@@H](O)[C@H](O)[C@H]2O[C@H]2C[C@](C)(N)[C@H](O)[C@H](C)O2)Oc2ccc(cc2Cl)[C@H]1O", "organism": "Micrococcus luteus", "assay": "microbial growth, broth dilution", "test system": "DSM1790", "measurement": "MIC", "value": "0.17 µM"}
{"Structure (SMILES)": "CCCS(=O)(=O)Oc1ccc(C=NNC(=O)CSc2nc3ccc(Cl)cc3c(=O)n2-c2ccccc2)cc1", "organism": "Staphylococcus aureus", "assay": "microbial growth, well diffusion", "test system": "MRSA", "conditions": "20 µg/mL", "measurement": "inhibition zone", "value": "2 mm"}
{"Structure (SMILES)": "CN[C@H](CC(C)C)C(=O)N[C@H]1C(=O)N[C@@H](CC(N)=O)C(=O)N[C@H]2C(=O)N[C@H]3C(=O)N[C@H](C(=O)N[C@H](C(=O)O)c4cc(O)cc(O)c4-c4cc3ccc4O)[C@H](O)c3ccc(c(Cl)c3)Oc3cc2cc(c3O[C@@H]2O[C@H](CO)[C@@H](O)[C@H](O)[C@H]2O[C@H]2C[C@](C)(N)[C@H](O)[C@H](C)O2)Oc2ccc(cc2Cl)[C@H]1O", "organism": "Staphylococcus aureus", "assay": "microbial growth, agar dilution", "test system": "ATCC29213", "measurement": "MIC", "value": "1 µg/mL"}
{"Structure (SMILES)": "O=c1cc(Nc2ccccc2)c2ccccc2o1", "organism": "Escherichia coli", "assay": "microbial growth, broth dilution", "measurement": "MIC90", "value": "9 µg/mL"}
{"Structure (SMILES)": "CCS(=O)(=O)Oc1cc(C=NNC(=O)CSc2nc3c(C)cccc3c(=O)n2-c2ccccc2)ccc1OC", "organism": "Staphylococcus aureus", "assay": "microbial growth, well diffusion", "test system": "MRSA", "conditions": "20 µg/mL", "measurement": "inhibition zone", "value": "3 mm"}
{"Structure (SMILES)": "CCCSc1ccc2nc(NC(=O)OC)[nH]c2c1", "organism": "Angiostrongylus cantonensis", "assay": "parasite motility", "conditions": "24 h, larva", "measurement": "pEC50", "value": 4.97}
{"Structure (SMILES)": "C=C[C@]1(C)C[C@@H](OC(=O)CS[C@@H]2C[C@H]3CC[C@@H](C2)N3C)[C@]2(C)[C@H](C)CC[C@]3(CCC(=O)[C@H]32)[C@@H](C)[C@@H]1O", "organism": "Staphylococcus aureus", "assay": "microbial growth", "test system": "MSSA", "conditions": "clinical isolate", "measurement": "MIC90", "value": "0.0625 µg/mL"}
{"Structure (SMILES)": "OC(Cn1cncn1)(Cn1cncn1)c1ccc(F)cc1F", "organism": "Alternaria solani", "assay": "microbial growth, broth dilution", "measurement": "MIC", "value": "16 µg/mL"}
{"Structure (SMILES)": "O=C1C(=O)c2cccnc2-c2ncccc21", "organism": "Angiostrongylus cantonensis", "assay": "parasite motility", "conditions": "24 h, larva", "measurement": "pEC50", "value": 4.59}
{"Structure (SMILES)": "CNC(C)C1CCC(N)C(OC2C(N)CC(N)C(OC3OCC(C)(O)C(NC)C3O)C2O)O1 (centres unmarked)", "organism": "Escherichia coli", "assay": "microbial killing, broth dilution", "test system": "ATCC25922", "conditions": "24 h", "measurement": "MBC", "value": "4000 µM"}
